42 compounds from ChEMBL document CHEMBL1140408 (J Med Chem, 2005) can be followed below.

T1 sequence (O35433 whole entry): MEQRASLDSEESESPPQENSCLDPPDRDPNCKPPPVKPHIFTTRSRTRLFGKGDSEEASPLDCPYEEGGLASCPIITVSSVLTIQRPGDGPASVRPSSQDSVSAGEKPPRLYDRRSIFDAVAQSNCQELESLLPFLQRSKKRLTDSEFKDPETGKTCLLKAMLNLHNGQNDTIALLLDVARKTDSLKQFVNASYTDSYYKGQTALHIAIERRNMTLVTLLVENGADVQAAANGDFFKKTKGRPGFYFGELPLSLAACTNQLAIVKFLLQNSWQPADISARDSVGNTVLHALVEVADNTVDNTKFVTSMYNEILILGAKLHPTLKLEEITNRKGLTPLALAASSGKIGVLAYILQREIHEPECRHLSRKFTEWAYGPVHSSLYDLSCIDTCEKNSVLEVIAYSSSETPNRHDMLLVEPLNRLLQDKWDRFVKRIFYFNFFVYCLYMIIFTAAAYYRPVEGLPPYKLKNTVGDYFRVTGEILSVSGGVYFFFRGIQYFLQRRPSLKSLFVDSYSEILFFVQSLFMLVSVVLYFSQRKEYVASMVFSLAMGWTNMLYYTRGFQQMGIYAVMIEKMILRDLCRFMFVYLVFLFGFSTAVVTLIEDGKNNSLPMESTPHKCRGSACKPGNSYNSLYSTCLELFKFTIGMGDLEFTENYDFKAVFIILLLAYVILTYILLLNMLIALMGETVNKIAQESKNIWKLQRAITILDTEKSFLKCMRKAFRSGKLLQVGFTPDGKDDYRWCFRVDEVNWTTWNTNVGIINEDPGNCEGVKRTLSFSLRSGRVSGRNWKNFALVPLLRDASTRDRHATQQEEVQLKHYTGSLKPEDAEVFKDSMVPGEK

The target of one experiment is T1, Transient receptor potential cation channel subfamily V member 1 (Rattus norvegicus, UniProt O35433). As to the kind of experiment: Inhibitory effect on capsaicin (0.5 uM)-induced calcium uptake in rat DRG neurons upon incubation at RT for 10 minutes; NE=Not effective. In short, it runs like this:
(§1)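 Neonatal Sprague–Dawley rat DRG neurons, dissociated with collagenase/trypsin and cultured 3 days with 200 ng/mL NGF (cytosine arabinoside for the first 2 days), were washed in Ca/Mg-free HBSS with 10 mM HEPES at pH 7.4. They were then given 45Ca2+ (10 µCi/mL), 0.5 µM capsaicin and compound for 10 min at room temperature, SDS-lysed and scintillation-counted.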
Consider `CC(C)(C)c1ccccc1C/N=C(\S)NCc1ccc(NS(C)(=O)=O)c(F)c1`, for which the half-inhibitory concentration (IC50) result was “Not Active”.

Consider `CC(C)(C)c1ccc(C/N=C(\S)NCc2ccc(N)c(F)c2)cc1`, for which the IC50 entry is on record as “Not Active”.

`COC(=O)Nc1ccc(C/N=C(\S)NCc2ccc(C(C)(C)C)cc2)cc1F`: the IC50 entry is “Not Active”.

Another experiment concerns the target T1, Transient receptor potential cation channel subfamily V member 1. The experiment in a line: Inhibitory effect on capsaicin (0.5 uM)-induced calcium uptake in rat DRG neurons upon incubation at RT for 10 minutes. In short, it runs like this:
as §1
For the compound `CC(C)(C)c1ccc(CNC(=S)NCc2ccc(NS(C)(=O)=O)c([N+](=O)[O-])c2)cc1`, the IC50 turned out to be 71 nM.

Regarding `CC(C)(C)c1ccc(C/N=C(\S)NCc2ccc(NS(C)(=O)=O)c(C#N)c2)cc1`, the IC50 came to 5900 nM.

Regarding `CC(C)(C)c1ccc(CCNC(=S)NCc2ccc(NS(C)(=O)=O)c(F)c2)cc1`, the IC50 was found to be 370 nM.

In the case of `CS(=O)(=O)Nc1ccc(CN=C(S)NCc2cccc3ccccc23)cc1F`, the IC50 was 2600 nM.

For the compound `CCOC(=O)CNc1ccc(CNC(=S)NCc2ccc(C(C)(C)C)cc2)cc1F`, the IC50 is over 30000 nM.

In the case of `CC(C)(C)c1ccc(CNC(=S)NCc2ccc3nc[nH]c3c2)cc1`, the IC50 worked out at 790 nM.

Regarding `CC(C)(C)c1ccc(C/N=C(\S)NCc2ccc(NS(C)(=O)=O)c(Br)c2)cc1`, the half-maximal inhibitory concentration (IC50) was found to be 80 nM.

`CC(C)(C)c1cc(CNC(=S)NCc2ccc(NS(C)(=O)=O)c(F)c2)cc(C(C)(C)C)c1`: the IC50 is 200 nM.

For the compound `CS(=O)(=O)Nc1ccc(C/N=C(\S)NCc2ccc(Br)cc2)cc1F`, the IC50 was found to be 570 nM.

With `CC(C)(C)c1ccc(CNC(=S)NCc2ccc(NS(C)(=O)=O)c(I)c2)cc1`, the IC50 stood at 41 nM.

Take `Cc1ccc(C/N=C(\S)NCc2ccc(NS(C)(=O)=O)c(F)c2)cc1`: the IC50 was 1500 nM.

Take `CC(C)(C)c1ccc(C/N=C(\S)NCc2ccc(NS(C)(=O)=O)c(C(=O)NO)c2)cc1`: the IC50 is over 30000 nM.

With `CCOC(=O)N/C(=N\Cc1ccc(NS(C)(=O)=O)c(F)c1)NCc1ccc(C(C)(C)C)cc1`, the IC50 worked out at 6200 nM.

Consider `CCc1ccc(C/N=C(\S)NCc2ccc(NS(C)(=O)=O)c(F)c2)cc1`, for which the half-inhibitory concentration (IC50) amounted to 1100 nM.

Take `CS(=O)(=O)Nc1ccc(C/N=C(\S)NCc2ccc(I)cc2)cc1F`: the concentration for half-maximal inhibition (IC50) is 630 nM.

Take `CONC(=O)c1cc(C/N=C(\S)NCc2ccc(C(C)(C)C)cc2)ccc1NS(C)(=O)=O`: the IC50 was over 30000 nM.

On to `CS(=O)(=O)Nc1ccc(C/N=C(\S)NC(c2ccccc2)c2ccccc2)cc1F`, for which the IC50 amounted to 2500 nM.

In the case of `CS(=O)(=O)Nc1ccc(C/N=C(\S)Nc2c3ccccc3cc3ccccc23)cc1F`, the IC50 is 1100 nM.

Consider `CC(C)(C)c1ccc(CNC(=S)NCc2ccc(NC(=O)C(F)(F)F)c(F)c2)cc1`, for which the IC50 is over 30000 nM.

Regarding `CC(C)(C)NC(=S)NCc1ccc(NS(C)(=O)=O)c(F)c1`, the IC50 is over 30000 nM.

`CC(C)(C)c1ccc(CNC(=S)NCc2ccc3nn[nH]c3c2)cc1`: the IC50 turned out to be 50 nM.

On to `CCCCc1ccc(CNC(=S)NCc2ccc(NS(C)(=O)=O)c(F)c2)cc1`, for which the IC50 amounted to 470 nM.

On to `CC(C)c1ccc(C/N=C(\S)NCc2ccc(NS(C)(=O)=O)c(F)c2)cc1`, for which the IC50 amounted to 520 nM.

Take `CC(C)(C)c1ccc(N/C(S)=N/Cc2ccc(NS(C)(=O)=O)c(F)c2)cc1`: the IC50 is 1600 nM.

In the case of `COCC(=O)Nc1ccc(CNC(=S)NCc2ccc(C(C)(C)C)cc2)cc1F`, the 50% inhibitory concentration (IC50) worked out at 10900 nM.

Turning to `Cc1ccccc1C/N=C(\S)NCc1ccc(NS(C)(=O)=O)c(F)c1`, the IC50 stood at 670 nM.

`Cc1cccc(CNC(=S)NCc2ccc(NS(C)(=O)=O)c(F)c2)c1`: the IC50 is 1300 nM.

Consider `CC(C)(C)c1ccc(CNC(=S)NCc2ccc3[nH]ccc3c2)cc1`, for which the IC50 was determined as 1800 nM.

With `CC(C)(C)c1ccc(C/N=C(\NC#N)NCc2ccc(NS(C)(=O)=O)c(F)c2)cc1`, the IC50 was found to be 730 nM.

With `CCOC(=O)Nc1ccc(C/N=C(\S)NCc2ccc(C(C)(C)C)cc2)cc1F`, the IC50 was over 30000 nM.

With `CC(C)OC(=O)c1cc(C/N=C(\S)NCc2ccc(C(C)(C)C)cc2)ccc1NS(C)(=O)=O`, the IC50 was over 30000 nM.

Take `CS(=O)(=O)Nc1ccc(CNC(=S)NCc2ccc(-c3ccccc3)cc2)cc1F`: the IC50 was over 30000 nM.

As for `COC(=O)CNc1ccc(CNC(=S)NCc2ccc(C(C)(C)C)cc2)cc1F`, the 50% inhibitory concentration (IC50) was 3600 nM.

With `CCCc1ccc(CNC(=S)NCc2ccc(NS(C)(=O)=O)c(F)c2)cc1`, the 50% inhibitory concentration (IC50) amounted to 460 nM.

Regarding `CC(C)(C)c1ccc(CCC/N=C(\S)NCc2ccc(NS(C)(=O)=O)c(F)c2)cc1`, the IC50 was 2000 nM.

As for `CC(C)(C)c1ccc(C(C)(C)/N=C(\S)NCc2ccc(NS(C)(=O)=O)c(F)c2)cc1`, the half-maximal inhibitory concentration (IC50) is over 30000 nM.

In the next experiment the target is T2, Transient receptor potential cation channel subfamily V member 1 (Homo sapiens, UniProt Q8NER1). The experiment in a line: Concentration required to inhibit [3H]RTX radioligand binding towards transient receptor potential cation channel (subfamily V, member 1) expressed in chinese hamster ovary cells. Type of experiment: cell-based, CHO.
T2 sequence (Q8NER1 whole entry): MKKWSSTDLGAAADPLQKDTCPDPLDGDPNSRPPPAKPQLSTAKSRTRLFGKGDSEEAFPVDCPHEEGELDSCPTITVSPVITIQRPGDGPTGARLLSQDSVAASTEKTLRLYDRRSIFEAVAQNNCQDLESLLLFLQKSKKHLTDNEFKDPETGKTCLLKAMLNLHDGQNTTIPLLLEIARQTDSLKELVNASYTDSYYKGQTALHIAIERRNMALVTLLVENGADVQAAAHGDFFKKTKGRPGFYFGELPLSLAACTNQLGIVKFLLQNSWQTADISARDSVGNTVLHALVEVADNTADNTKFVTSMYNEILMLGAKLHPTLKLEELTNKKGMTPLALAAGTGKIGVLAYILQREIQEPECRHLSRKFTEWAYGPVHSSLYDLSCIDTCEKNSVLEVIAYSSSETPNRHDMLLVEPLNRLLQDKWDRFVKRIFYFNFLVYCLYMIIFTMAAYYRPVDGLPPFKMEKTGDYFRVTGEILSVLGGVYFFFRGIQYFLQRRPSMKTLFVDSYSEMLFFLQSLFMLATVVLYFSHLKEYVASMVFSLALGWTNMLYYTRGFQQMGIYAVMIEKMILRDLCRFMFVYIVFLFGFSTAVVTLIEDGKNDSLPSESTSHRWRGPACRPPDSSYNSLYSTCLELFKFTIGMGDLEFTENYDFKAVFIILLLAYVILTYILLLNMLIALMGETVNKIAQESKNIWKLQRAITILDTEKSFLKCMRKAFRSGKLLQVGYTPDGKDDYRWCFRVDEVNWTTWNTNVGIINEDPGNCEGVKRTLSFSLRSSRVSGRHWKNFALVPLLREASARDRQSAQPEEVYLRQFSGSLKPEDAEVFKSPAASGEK
The compound `CC(C)(C)c1ccc(CNC(=S)NCc2ccc(NS(C)(=O)=O)c(F)c2)cc1` gave an IC50 of 54 nM.

A further experiment concerns the target T2, Transient receptor potential cation channel subfamily V member 1. The experiment in a line: Concentration required to antagonized capsaicin-induced calcium uptake at the transient receptor potential cation channel (subfamily V member 1) expressed in chinese hamster ovary cells. Format: cell-based, CHO.
As for `CC(C)(C)c1ccc(CNC(=S)NCc2ccc(NS(C)(=O)=O)c(F)c2)cc1`, the EC50 was 8 nM.

For the next experiment, the target named is T1, Transient receptor potential cation channel subfamily V member 1. As to the kind of experiment: Inhibitory effect on capsaicin (0.5 uM)-induced calcium uptake in rat DRG neurons upon incubation at RT for 10 minutes; NE = Not effective. In short, it runs like this:
as §1
For `CC(C)(C)c1ccc(C/N=C(\S)NCc2ccc(NCC(=O)O)c(F)c2)cc1`, the IC50 entry is listed as “Not Active”.

In the case of `CC(C)(C)c1ccc(C/N=C(\S)NCc2ccc3c(c2)OCO3)cc1`, the IC50 result is “Not Active”.
